{
  "source": "ChEMBL document CHEMBL4371078",
  "about": "“N-Naphthoyl-substituted indole thio-barbituric acid analogs inhibit the helicase activity of the hepatitis C virus NS3” (Bioorg Med Chem Lett, 2019)",
  "key": {"[1]": {"system": "Hepatitis C virus subtype 1b", "assay": "Inhibition of recombinant full length HCV genotype 1b NS3 helicase activity assessed as reduction in 5'-FAM labeled dsDNA substrate unwinding at 30 uM preincubated for 10 mins followed by MgCl2/ATP addition and measured after 30 mins by real-time fluorescence assay", "how_it_was_run": "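96-well real-time unwinding of a fluorescently labelled duplex DNA by full-length recombinant NS3 with saturating ATP and Mg2+. Read-out was the increase in FAM fluorescence. Compounds were tested at 30 µM in 5% DMSO. Unwinding rates were normalized to DMSO controls. Values are the mean ± standard deviation of triplicate measurements.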"}, "[2]": {"system": "Hepacivirus hominis", "assay": "Inhibition of HCV NS3/4A protease activity at 10 uM using Ac-Asp-Glu-Asp-EDANS-Glu-Glu-Abu-L-Lactoyl-Ser-Lys DABCYL-NH2 as substrate measured for 30 mins by fluorescence assay relative to control", "how_it_was_run": "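Recombinant HCV NS3–4A with full protease activity, incubated with the internally quenched EDANS/DABCYL peptide substrate; cleavage read as the rise in fluorescence. Activities were normalized to control and given as mean ± standard deviation of triplicate measurements.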"}, "[3]": {"system": "Hepatitis C virus subtype 1b", "assay": "Inhibition of polyU RNA-stimulated recombinant full length HCV genotype 1b NS3 ATPase activity assessed as Kcat for substrate at 25 uM in presence of 5 mM ATP measured for 1 min by pyruvate kinase/ lactate dehydrogenase enzyme coupled spectrophotometric method (reference value: 68 /s)"}, "[4]": {"system": "Hepatitis C virus subtype 1b", "assay": "Inhibition of polyU RNA-stimulated recombinant full length HCV genotype 1b NS3 ATPase activity assessed as Km for substrate at 25 uM in presence of 5 mM ATP measured for 1 min by pyruvate kinase/ lactate dehydrogenase enzyme coupled spectrophotometric method (reference value: 0.41 mM)"}, "[5]": {"assay": "(§1) Inhibition of recombinant full length HCV genotype 1b NS3 helicase activity assessed as reduction in 5'-FAM labeled dsDNA substrate unwinding preincubated for 10 mins followed by MgCl2/ATP addition and measured after 30 mins by real-time fluorescence assay", "set-up": "species or system Hepatitis C virus subtype 1b", "how_it_was_run": "(§2)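 Real-time plate unwinding of a FAM-labelled duplex DNA by full-length recombinant NS3 with saturating ATP and Mg2+, read as the fluorescence increase. Compounds were dosed over a range to derive an IC50.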"}, "[6]": {"system": "Hepatitis C virus subtype 1b", "assay": "as §1", "how_it_was_run": "as §2"}, "[7]": {"system": "Hepatitis C virus subtype 1b", "assay": "(§3) Inhibition of recombinant full length HCV genotype 1b NS3 helicase activity assessed as reduction in radiolabeled dsDNA substrate unwinding by measuring unwinding rate constant at 25 uM preincubated for 5 mins followed by MgCl2/ATP addition and measured up to 50 mins by PAGE based phosphor imaging analysis (reference value: 0.039 +/- 0.002 /min)", "how_it_was_run": "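Gel-based unwinding of 2 nM radiolabelled duplex DNA by 100 nM recombinant NS3 with excess ATP. Compound was present at 25 µM. Unwound fraction was quantified at time points and fit to a single exponential for the rate constant. Triplicate experiments were averaged.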"}, "[8]": {"system": "Hepatitis C virus subtype 1b", "assay": "as §3, with “radiolabeled 38 bp dsRNA” for “radiolabeled dsDNA”, “for 20” for “for 5”, “to 4” for “to 50”, “value: 1.84” for “value: 0.039”, “+/- 0.19” for “+/- 0.002”", "how_it_was_run": "(§4)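 Polyacrylamide gel unwinding of a radiolabelled 38 bp duplex RNA by recombinant NS3 with compound at 25 µM. Radioactivity at time points from triplicate experiments was averaged and fit to a single exponential to give rate constants.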"}, "[9]": {"system": "Hepatitis C virus subtype 1b", "assay": "Inhibition of recombinant full length HCV genotype 1b NS3 helicase activity assessed as reduction in radiolabeled 38 bp dsRNA substrate unwinding t 25 uM preincubated for 20 mins followed by MgCl2/ATP addition and measured up to 4 mins by PAGE based phosphor imaging analysis relative to control", "how_it_was_run": "as §4"}, "[10]": {"assay": "Inhibition of recombinant full length HCV genotype 1b NS3 interaction with 3'-FAM labeled ssDNA assessed as Kd for NS3-ssDNA complex at 25 uM by fluorescence polarization assay (reference value: 3.3 +/- 0.2 nM)", "set-up": "species or system Hepatitis C virus subtype 1b"}, "[11]": {"system": "Hepacivirus hominis", "assay": "Inhibition of HCV NS3/4A protease activity at 25 uM using Ac-Asp-Glu-Asp-EDANS-Glu-Glu-Abu-L-Lactoyl-Ser-Lys DABCYL-NH2 as substrate measured for 30 mins by fluorescence assay", "how_it_was_run": "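NS3–4A protease activity read by fluorescence of the internally quenched EDANS/DABCYL peptide after cleavage. Compounds were tested at 25 µM, with telaprevir at 10 µM as the positive control. Activities were normalized. Values are the mean ± standard deviation of triplicate measurements.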"}},
  "note": "Active and inactive are the calls of the source. No cut-off for these calls is given here.",
  "data": [
    {"smiles": "O=C1NC(=S)NC(=O)C1=Cc1cn(C(=O)c2cccc3ccccc23)c2ccc(Cl)cc12", "values": [
      {"measurement": "inhibition", "setting": "[1]", "result": "inactive"}
    ]},
    {"smiles": "CCC[C@H](NC(=O)[C@@H]1[C@H]2CCC[C@H]2CN1C(=O)[C@@H](NC(=O)[C@@H](NC(=O)c1cnccn1)C1CCCCC1)C(C)(C)C)C(=O)C(=O)NC1CC1", "values": [
      {"measurement": "inhibition", "setting": "[2]", "result": 85, "unit": "%"}
    ]},
    {"smiles": "O=C1NC(=S)NC(=O)C1=Cc1cn(C(=O)c2ccc3ccccc3c2)c2ccc(Cl)cc12", "values": [
      {"measurement": "inhibition", "setting": "[1]", "result": "inactive"}
    ]},
    {"smiles": "COc1ccc2c(c1)c(C=C1C(=O)NC(=S)NC1=O)cn2C(=O)c1cccc2ccccc12", "values": [
      {"measurement": "kcat", "setting": "[3]", "result": 68.7, "unit": "s⁻¹"},
      {"measurement": "Km", "setting": "[4]", "result": 860, "unit": "µM"},
      {"measurement": "inhibition", "setting": "[1]", "result": "Active"},
      {"measurement": "IC50", "setting": "[5]", "result": 23.5, "unit": "µM"},
      {"measurement": "inhibition", "setting": "[6]", "result": "Dose-dependent effect"},
      {"measurement": "K", "setting": "[7]", "result": 0.024, "unit": "min⁻¹"},
      {"measurement": "K", "setting": "[8]", "result": 2.14, "unit": "min⁻¹"},
      {"measurement": "inhibition", "setting": "[9]", "result": 50, "unit": "%"},
      {"measurement": "Kd", "setting": "[10]", "result": 0.0057, "unit": "µM"},
      {"measurement": "inhibition", "setting": "[11]", "result": "inactive"}
    ]},
    {"smiles": "COc1ccc2c(c1)c(C=C1C(=O)NC(=S)NC1=O)cn2C(=O)c1ccc2ccccc2c1", "values": [
      {"measurement": "kcat", "setting": "[3]", "result": 73, "unit": "s⁻¹"},
      {"measurement": "Km", "setting": "[4]", "result": 1000, "unit": "µM"},
      {"measurement": "inhibition", "setting": "[1]", "result": "Active"},
      {"measurement": "IC50", "setting": "[5]", "result": 21.4, "unit": "µM"},
      {"measurement": "inhibition", "setting": "[6]", "result": "Dose-dependent effect"},
      {"measurement": "K", "setting": "[7]", "result": 0.021, "unit": "min⁻¹"},
      {"measurement": "K", "setting": "[8]", "result": 2.38, "unit": "min⁻¹"},
      {"measurement": "inhibition", "setting": "[9]", "result": 50, "unit": "%"},
      {"measurement": "Kd", "setting": "[10]", "result": 0.0028, "unit": "µM"},
      {"measurement": "inhibition", "setting": "[11]", "result": "inactive"}
    ]},
    {"smiles": "O=C1NC(=S)NC(=O)C1=Cc1cn(C(=O)c2ccc3ccccc3c2)c2ccccc12", "values": [
      {"measurement": "kcat", "setting": "[3]", "result": 65.3, "unit": "s⁻¹"},
      {"measurement": "Km", "setting": "[4]", "result": 480, "unit": "µM"},
      {"measurement": "inhibition", "setting": "[1]", "result": "Active"},
      {"measurement": "IC50", "setting": "[5]", "result": 21.6, "unit": "µM"},
      {"measurement": "inhibition", "setting": "[6]", "result": "Dose-dependent effect"},
      {"measurement": "K", "setting": "[7]", "result": 0.018, "unit": "min⁻¹"},
      {"measurement": "K", "setting": "[8]", "result": 1.81, "unit": "min⁻¹"},
      {"measurement": "inhibition", "setting": "[9]", "result": 50, "unit": "%"},
      {"measurement": "Kd", "setting": "[10]", "result": 0.0031, "unit": "µM"},
      {"measurement": "inhibition", "setting": "[11]", "result": "inactive"}
    ]}
  ]
}
